The values that follow come from ChEMBL document CHEMBL1152792, “Synthesis and anticonvulsant activity of amino acid-derived sulfamides” (J Med Chem, 2009).

Active and inactive are the calls of the source. No cut-off for these calls is given here.

Series [1] relates to Mus musculus. As to the kind of experiment: Toxicity in albino mouse at 100 mg/kg, ip after 4 hrs by rotarod test. More on the design: dose 100 mg/kg, route intraperitoneal. It counts as organism-based. The following applies: in vivo. A digest of the protocol: (§1)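 Neurotoxicity was screened by the standardized rotarod test in the ADD phase I protocol. Adult male albino mice (18–23 g) received compound ip in 30% PEG 400 and 10% water at 0.01 mL/g. Animals were tested 0.5 and 4 h post-dose. Result scored as toxic/tested animals.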

In series [2] the test system is Mus musculus. As to the kind of experiment: Toxicity in albino mouse at 30 mg/kg, ip after 4 hrs by rotarod test. It counts as organism-based. Also on record: dose 30 mg/kg, route intraperitoneal. The following applies: in vivo. In a few lines:
as §1

The subject of series [3] is Mus musculus. As to the kind of experiment: Anticonvulsant activity in ip dosed albino mouse after 2 hrs by MES test. In kind it is functional. A digest of the protocol: (§2)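 Phase II quantitative MES test in adult male albino mice (18–23 g). Compound given ip in 30% PEG 400 and 10% water at 0.01 mL/g. Testing was done at the previously determined time of peak effect. Six mice per dose group; ED50 (dose protecting 50% of animals, μmol/kg) calculated from the dose–response curve.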

Series [4] deals with Mus musculus. As to the kind of experiment: Toxicity in albino mouse at 300 mg/kg, ip after 0.5 hrs by rotarod test. The following applies: in vivo. It counts as organism-based. Also on record: dose 300 mg/kg, route intraperitoneal. In a few lines:
as §1

Series [5] has as its system Mus musculus. As to the kind of experiment: Anticonvulsant activity in albino mouse at 30 mg/kg, ip after 4 hrs by PTZ test. It counts as functional, organism-based. More on the design: dose 30 mg/kg. In a few lines: (§3)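 NIH Anticonvulsant Drug Development (ADD) program phase I screen in adult male albino mice (18–23 g). Compound given ip in 30% PEG 400 and 10% water at 0.01 mL/g body weight. Seizures were induced electrically (MES) or chemically (PTZ), and animals were tested 0.5 and 4 h after dosing. Result scored as protected/tested animals.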

In series [6] the test system is Mus musculus. As to the kind of experiment: Anticonvulsant activity in albino mouse at 300 mg/kg, ip after 4 hrs by PTZ test. More on the design: dose 300 mg/kg. In kind it is functional, organism-based. In a few lines: as §3
Series [7] deals with Mus musculus. As to the kind of experiment: Anticonvulsant activity in albino mouse at 300 mg/kg, ip after 0.5 hrs by PTZ test. In kind it is functional, organism-based. Also on record: dose 300 mg/kg. A digest of the protocol: as §3
In series [8] the test system is Mus musculus. As to the kind of experiment: Anticonvulsant activity in albino mouse at 100 mg/kg, ip after 4 hrs by PTZ test. It counts as functional, organism-based. More on the design: dose 100 mg/kg. In a few lines:
as §3

In series [9] the test system is Mus musculus. As to the kind of experiment: Toxicity in albino mouse at 30 mg/kg, ip after 0.5 hrs by rotarod test. The following applies: in vivo. It counts as organism-based. Also on record: dose 30 mg/kg, route intraperitoneal. In a few lines:
as §1

Series [10] deals with Mus musculus. As to the kind of experiment: Anticonvulsant activity in albino mouse at 100 mg/kg, ip after 0.5 hrs by PTZ test. It counts as functional, organism-based. Also on record: dose 100 mg/kg. In a few lines:
as §3

Series [11] deals with Mus musculus. As to the kind of experiment: Toxicity in albino mouse at 300 mg/kg, ip after 4 hrs by rotarod test. It counts as organism-based. The following applies: in vivo. More on the design: dose 300 mg/kg, route intraperitoneal. In a few lines: as §1
Series [12] concerns Mus musculus. As to the kind of experiment: Anticonvulsant activity in albino mouse at 30 mg/kg, ip after 0.5 hrs by MES test. In kind it is functional, organism-based. Also on record: dose 30 mg/kg. In a few lines: as §3
Series [13] relates to Mus musculus. As to the kind of experiment: Toxicity in albino mouse at 100 mg/kg, ip after 0.5 hrs by rotarod test. The following applies: in vivo. Also on record: dose 100 mg/kg, route intraperitoneal. It counts as organism-based. A digest of the protocol: as §1
Series [14] concerns Mus musculus. As to the kind of experiment: Anticonvulsant activity in albino mouse at 30 mg/kg, ip after 4 hrs by MES test. In kind it is functional, organism-based. Also on record: dose 30 mg/kg. In a few lines:
as §3

Series [15] relates to Mus musculus. As to the kind of experiment: Anticonvulsant activity in albino mouse at 30 mg/kg, ip after 0.5 hrs by PTZ test. It counts as functional, organism-based. More on the design: dose 30 mg/kg. A digest of the protocol: as §3
The species entered for series [16] is Mus musculus. As to the kind of experiment: Ratio of valproic acid ED50 to compound ED50 in albino mouse after 2 hrs by MES test. It counts as functional. In a few lines: (§4)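 The compound ED50 came from ip dosing in male albino mice (six per dose) at the time of peak effect. The valproate ED50 was taken from earlier literature.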
Series [17] has as its system Mus musculus. As to the kind of experiment: Anticonvulsant activity in albino mouse at 100 mg/kg, ip after 4 hrs by MES test. In kind it is functional, organism-based. Also on record: dose 100 mg/kg. In a few lines:
as §3

In series [18] the test system is Mus musculus. As to the kind of experiment: Anticonvulsant activity in albino mouse at 100 mg/kg, ip after 0.5 hrs by MES test. Also on record: dose 100 mg/kg. It counts as functional, organism-based. In a few lines:
as §3

Series [19] relates to Mus musculus. As to the kind of experiment: Anticonvulsant activity in albino mouse at 300 mg/kg, ip after 0.5 hrs by MES test. It counts as functional, organism-based. Also on record: dose 300 mg/kg. A digest of the protocol:
as §3

Series [20] has as its system Mus musculus. As to the kind of experiment: Anticonvulsant activity in albino mouse at 300 mg/kg, ip after 4 hrs by MES test. It counts as functional, organism-based. More on the design: dose 300 mg/kg. In a few lines:
as §3

In series [21] the test system is Mus musculus. As to the kind of experiment: Anticonvulsant activity in ip dosed albino mouse after 0.25 hrs by MES test. It counts as functional.
The test system of series [22] is Mus musculus. As to the kind of experiment: Anticonvulsant activity in ip dosed albino mouse after 4 hrs by MES test. It counts as functional. In a few lines: as §2
The species entered for series [23] is Mus musculus. As to the kind of experiment: Ratio of valproic acid ED50 to compound ED50 in albino mouse after 4 hrs by MES test. It counts as functional. A digest of the protocol: as §4
In series [24] the test system is Mus musculus. As to the kind of experiment: Anticonvulsant activity in ip dosed albino mouse after 0.5 hrs by MES test. In kind it is functional.
The species entered for series [25] is Mus musculus. As to the kind of experiment: Ratio of valproic acid ED50 to compound ED50 in albino mouse after 0.5 hrs by MES test. It counts as functional.

For `CCCC(CCC)CNS(=O)(=O)NCC(=O)OC`, the Activity result in series [1], in series [2], in series [4], in series [9], in [11] and in series [13] was “Non-toxic” throughout. Also, the ED50 in series [3] was determined as 139 µmol/kg. Also, the result in series [5], in series [6], in [7], in series [8], in [10] and in series [12] was inactive. In addition, the result in [14] and in series [15] was inactive. Further, the “Ratio ED50” value in series [16] is reported as 7.3.

Regarding `CCCC(CCC)CNS(=O)(=O)NCCC(=O)OC`, the Activity entry in series [1], in series [2], in series [4], in series [9], in series [11] and in series [13] was “Non-toxic” in each case. Further, the ED50 in series [3] worked out at 79 µmol/kg. Moreover, the result in series [5], in series [8], in series [17] and in series [18] was inactive. Further, the outcome in [10] and in series [14] was Active. Further, in series [16], the “Ratio ED50” value turned out to be 12.8.

Consider `COC(=O)CNS(=O)(=O)NCc1ccccc1`, for which the Activity result in series [1], in series [2], in [4], in series [9], in series [11] and in [13] was “Non-toxic” in each case. Besides, the outcome in series [19], in series [5], in series [6], in [7], in series [8] and in series [10] was inactive. Besides, the result in [17], in series [20], in [18], in [12], in series [14] and in series [15] was inactive.

In series [21], `CCCC(CCC)C(=O)O` [VALPROIC ACID] gave an ED50 of 1010 µmol/kg.

Take `COC(=O)CCNS(=O)(=O)Oc1ccccc1O`: the Activity result in [1], in series [2], in [4], in [9], in series [11] and in series [13] was “Non-toxic” each time. The ED50 in series [22] came out at 374 µmol/kg. The outcome in series [19], in series [5], in series [6], in series [8], in series [10] and in series [20] was inactive. The result in series [12] and in series [14] was inactive. For the same compound, the “Ratio ED50” value in [23] turned out to be 2.7.

As for `CCCC(CCC)CN(C(=O)OC(C)(C)C)S(=O)(=O)NCCC(=O)OC`, the Activity result in [1], in series [2], in [4], in [9], in [11] and in [13] was “Non-toxic” in each case. The result in series [19], in series [5], in series [6], in [7], in series [8] and in series [10] was inactive. For the same compound, the outcome in series [17], in series [20], in [18], in series [12], in series [14] and in series [15] was inactive.

Compound `CCCC(CCC)C(=O)NCC(N)=O` [VALROCEMIDE] yielded a median effective dose (ED50) in series [24] of 755 µmol/kg. Further, the “Ratio ED50” value in series [25] amounted to 1.3.

With `CCCCNS(=O)(=O)NCCC(=O)OC`, the Activity entry in series [1], in series [2], in series [4], in series [9], in [11] and in series [13] was “Non-toxic” each time. The compound further came in with an ED50 in series [3] of 71 µmol/kg. The result in series [5], in series [6], in [7], in series [8], in series [10] and in [15] was inactive. For the same compound, in series [16], the “Ratio ED50” value is on record as 14.2.
